Measured values taken from ChEMBL document CHEMBL3526065, “Metabolism of [6]-shogaol in mice and in cancer cells” (Drug Metab Dispos, 2012).

How the values were obtained:
[1] = Drug level in C57BL/6J mouse feces treated with [6]-shogaol at 200 mg/kg, po by HPLC-ECD analysis relative to control; type: ADME, organism-based; parameters: dose 200 mg/kg, route oral; conditions: in vivo
How it was run: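 Female C57BL/6J mice gavaged once with 200 mg/kg in corn oil, or corn oil alone (n = 5 each). 24-h feces collected in metabolic cages. Feces extracted by sonication 90 min in MeOH/H2O (50/50) + 0.1% acetic acid, centrifuged, diluted fivefold. Analysed by HPLC with electrochemical array detection (Gemini C18, phosphate/acetonitrile/THF gradient), compared against vehicle controls.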

[2] = Antioxidant activity assessed as DPPH radical scavenging activity; type: physicochemical
[3] = Drug level in human HCT116 cells treated with 10 uM [6]-shogaol after 24 hrs by HPLC-ECD analysis; type: ADME, cell-based; conditions: hct-116, 24 h
How it was run: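 Cells (1.0 × 10⁶) attached 24 h in six-well plates, then exposed to 10 μM final in McCoy's 5A with 10% FBS. Extracted with equal volume acetonitrile, diluted 5-fold, analysed by HPLC with electrochemical detection.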

Compound	Drug excretion [1]	IC50 [2]	Drug metabolism [3]
CCCCCC(CC(=O)CCc1ccc(O)c(OC)c1)SC (stereo not given)	metabolite_detected	–	–
CCCCCC(CC(=O)CCc1ccc(O)c(OC)c1)SCC(N)C(=O)O (stereo not given)	metabolite_detected	–	–
CCCCCCCCC[C@H](O)CC(=O)CCc1ccc(O)c(OC)c1	–	12 µM	–
CCCCC/C=C/C(O)CCc1ccc(O)c(OC)c1 (stereo not given)	metabolite_detected	–	metabolite_detected
